Reference: ChEMBL document CHEMBL4385635, “Styryl quinazolinones and its ethynyl derivatives induce myeloid differentiation” (Bioorg Med Chem Lett, 2019)
Calls of active or inactive are those of the source. No cut-off for these calls is given here.

Columns and labels:
[1] = test system: HL-60; test: Cytotoxicity against human HL60 cells assessed as reduction in cell viability at >3 uM; format: functional, cell-based
[2] = test system: HL-60; test: Induction of apoptosis in human HL60 cells at 10 uM after 7 days; format: functional
In short: (§1)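 Apoptosis in compound-treated HL-60 cells was scored semi-quantitatively (− to +++), alongside the differentiation read-outs, against a 0.1% DMSO vehicle control.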

[3] = test system: HL-60; test: Cytotoxicity against human HL60 cells assessed as reduction in cell viability at 3 uM; format: functional, cell-based
[4] = test system: HL-60; test: Induction of differentiation of human HL60 cells assessed as morphological changes at 3 uM after 7 days; format: functional, cell-based
In short: (§2)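 HL-60 cells were treated with compound, with 0.1% DMSO as vehicle control. Differentiation was judged by Wright-Giemsa morphology and NBT reduction, each scored semi-quantitatively from − through ± to +++.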

[5] = test system: HL-60; test: Induction of differentiation of human HL60 cells assessed as increase in CD11b positive cells at 10 uM after 7 days by flow cytometric analysis (reference value: 3.94%); format: functional
[6] = test system: HL-60; test: Induction of differentiation of human HL60 cells assessed as morphological changes at 10 uM after 7 days by Wright-Giemsa staining based assay; format: functional
In short: (§3)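 HL-60 cells were screened for differentiation by Wright-Giemsa morphology and NBT reduction, and apoptosis was scored alongside. Controls were 0.1% DMSO as vehicle and ATRA at 1 μM as positive. Each result was graded on a semiquantitative scale (−, ±, + to +++).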

[7] = test system: HL-60; test: Induction of differentiation of human HL60 cells assessed as morphological changes at 10 uM after 7 days by NBT reduction assay; format: functional; in short: as §3
[8] = test system: HL-60; test: Induction of differentiation of human HL60 cells assessed as increase in CEBPA mRNA expression at by QT-PCR analysis; format: functional, cell-based
In short: (§4)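 HL-60 cells were treated and CEBPA and CEBPE mRNA levels were measured by quantitative RT-PCR. Results are expressed as fold increase relative to DMSO-treated cells.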

[9] = test system: HL-60; test: Induction of differentiation of human HL60 cells assessed as increase in CEBPE mRNA expression at 10 uM by QT-PCR analysis; format: functional; in short: as §4
[10] = test system: HL-60; test: Induction of differentiation of human HL60 cells assessed as increase in CEBPA mRNA expression at 10 uM by QT-PCR analysis; format: functional; in short: as §4
[11] = test system: HL-60; test: Induction of differentiation of human HL60 cells assessed as increase in CD11b positive cells after 7 days by flow cytometric analysis relative to control; format: functional, cell-based
In short: (§5)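 HL-60 cells were exposed to compound for 7 days, then stained with APC-conjugated anti-human/mouse CD11b antibody, with rat IgG2b as isotype control. CD11b-positive cells were measured by flow cytometry and reported as percent increase relative to the DMSO vehicle.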

[12] = test system: HL-60; test: Induction of differentiation of human HL60 cells assessed as morphological changes at 3 uM after 7 days by NBT reduction assay; format: functional; in short: as §3
[13] = test system: HL-60; test: Induction of differentiation of human HL60 cells assessed as morphological changes at 3 uM after 7 days by Wright-Giemsa staining based assay; format: functional; in short: as §3
[14] = test system: HL-60; test: Induction of differentiation of human HL60 cells assessed as increase in CEBPA mRNA expression at 7 uM by QT-PCR analysis; format: functional; in short: as §4
[15] = test system: HL-60; test: Induction of apoptosis in human HL60 cells at 3 uM after 7 days; format: functional; in short: as §3
[16] = test system: HL-60; test: Induction of differentiation of human HL60 cells assessed as increase in CD11b positive cells at 7 uM after 7 days by flow cytometric analysis (reference value: 3.94%); format: functional
[17] = test system: HL-60; test: Induction of differentiation of human HL60 cells assessed as increase in CEBPE mRNA expression at 7 uM by QT-PCR analysis; format: functional; in short: as §4
[18] = test system: L1210; test: Cytotoxicity against mouse L1210 cells assessed as reduction in cell viability after 48 hrs by trypan blue staining-based hemocytometric analysis; format: functional; settings: L1210, 48 h
[19] = test system: HL-60; test: Induction of apoptosis in human HL60 cells at 1 uM after 7 days; format: functional; in short: as §1
[20] = test system: HL-60; test: Induction of differentiation of human HL60 cells assessed as morphological changes at 1 uM after 7 days by NBT reduction assay; format: functional
In short: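 In compound-treated HL-60 cells, differentiation was read as NBT reduction. Scoring was semi-quantitative (−, ±, + to +++) against a 0.1% DMSO vehicle control.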

[21] = test system: HL-60; test: Induction of differentiation of human HL60 cells assessed as increase in CEBPA mRNA expression at 1 uM by QT-PCR analysis; format: functional
In short: (§6)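 HL-60 cells were treated with compound over a time course. CEBPA or CEBPE mRNA levels were measured and expressed as fold increase relative to the DMSO vehicle.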

[22] = test system: HL-60; test: Induction of differentiation of human HL60 cells assessed as morphological changes at 1 uM after 7 days by Wright-Giemsa staining based assay; format: functional
In short: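 Compound-treated HL-60 cells were stained with Wright-Giemsa and examined for granulocytic morphology. Scoring was semi-quantitative (− to +++) against a 0.1% DMSO vehicle control.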

[23] = test system: HL-60; test: Induction of differentiation of human HL60 cells assessed as increase in CD11b positive cells at 1 uM after 7 days by flow cytometric analysis (reference value: 3.94%); format: functional; in short: as §5
[24] = test system: HL-60; test: Induction of differentiation of human HL60 cells assessed as increase in CD11b positive cells at 5 uM after 7 days by flow cytometric analysis (reference value: 3.94%); format: functional
[25] = test system: HL-60; test: Induction of differentiation of human HL60 cells assessed as increase in CEBPA mRNA expression at 3 uM by QT-PCR analysis; format: functional; in short: as §4
[26] = test system: HL-60; test: Induction of differentiation of human HL60 cells assessed as increase in CD11b positive cells at 3 uM after 7 days by flow cytometric analysis (reference value: 3.94%); format: functional
[27] = test system: HL-60; test: Induction of differentiation of human HL60 cells assessed as increase in CEBPE mRNA expression at 3 uM by QT-PCR analysis; format: functional; in short: as §4
[28] = test system: HL-60; test: Induction of differentiation of human HL60 cells assessed as morphological changes at 10 uM after 7 days; format: functional; in short: as §3
[29] = biological target: Tubulin (Bos taurus, UniProt Q6B856+Q862L2+Q862F3); test: Inhibition of bovine brain tubulin polymerization
[30] = test system: HL-60; test: Induction of differentiation of human HL60 cells assessed as increase in CEBPE mRNA expression at by QT-PCR analysis; format: functional, cell-based; in short: as §6
[31] = test system: HL-60; test: Cytotoxicity against human HL60 cells assessed as reduction in cell viability at 1 uM; format: functional, cell-based
[32] = test system: HL-60; test: Induction of differentiation of human HL60 cells assessed as morphological changes at 1 uM after 7 days; format: functional, cell-based; in short: as §2

O=c1c2sccc2nc(/C=C/c2ccc([N+](=O)[O-])o2)n1-c1ccc(Cl)cc1
Activity [1]: Active
Activity [2]: 5 - 30%
Activity [3]: Active
Activity [4]: inactive

O=c1c2sccc2nc(/C=C/c2ccc([N+](=O)[O-])o2)n1-c1cccc(Cl)c1
Activity [1]: Active
Activity [2]: 5 - 30%
Activity [3]: Active
Activity [4]: inactive

COc1ccccc1-n1c(/C=C/c2ccc(O)c(O)c2)nc2ccccc2c1=O
Activity [5]: 25.9 - 51.2%
Activity [6]: 5 - 30%
Activity [7]: 5 - 30%
Activity [2]: 5 - 30%
Activity ([8]; TDE = time-dependent effect): Tde
fold change (FC) [9]: 2.1
fold change (FC) [10]: 1.5

O=c1c2ccccc2nc(/C=C/c2ccc([N+](=O)[O-])o2)n1-c1ccccc1F
Activity [5]: 59%
Activity [6]: 30 - 60%
Activity [7]: 30 - 60%
Activity [2]: >60%
Activity ([8]; TDE = time-dependent effect): Tde
fold change (FC) [9]: 6
fold change (FC) [10]: 1.8

O=c1[nH]c(/C=C/c2ccc([N+](=O)[O-])o2)nc2ccsc12
Activity [11]: inactive
Activity [7]: 5 - 30%
Activity [1]: Active
Activity [2]: 5 - 30%
Activity [8]: Active
Activity [3]: Active
Activity [4]: inactive

COc1ccccc1-n1c(/C=C/c2ccc([N+](=O)[O-])o2)nc2ccc(F)cc2c1=O
Activity [5]: 94.2%
Activity [12]: 5 - 30%
Activity [6]: 30 - 60%
Activity [7]: 30 - 60%
Activity [13]: 5 - 30%
Activity [2]: >60%
Activity ([8]; TDE = time-dependent effect): Tde
fold change (FC) [14]: 1.6
Activity [15]: 30 - 60%
Activity [16]: 89%
fold change (FC) [17]: 2.6

Cc1cc(-n2c(/C=C/c3ccccc3)nc3ccc(Cl)cc3c2=O)n(-c2ccccc2)n1
IC50 [18]: 15 µM

CC1=C(/C=C/C(C)=C/C=C/C(C)=C/C(=O)O)C(C)(C)CCC1 [TRETINOIN]
Activity [19]: >60%
Activity [20]: >60%
fold change (FC) [21]: 3
Activity [22]: >60%
Activity ([8]; TDE = time-dependent effect): Tde
Activity [23]: 96.4%

COc1cc(/C=C/c2nc3ccccc3c(=O)n2-c2c(Cl)cccc2Cl)ccc1O
Activity [2]: 5 - 30%

O=C(O)c1cccc(-n2c(/C=C/c3ccc([N+](=O)[O-])o3)nc3ccccc3c2=O)c1
Activity [6]: 5 - 30%
Activity [7]: 5 - 30%

Cc1ccc(-n2c(/C=C/c3ccc([N+](=O)[O-])o3)nc3ccsc3c2=O)cc1
Activity [1]: Active
Activity [2]: 5 - 30%

O=c1c2cc(F)ccc2nc(/C=C/c2ccc([N+](=O)[O-])o2)n1-c1ccccc1
Activity [24]: 68.6%
Activity [12]: 30 - 60%
fold change (FC) [25]: 2.5
Activity [26]: 42.2%
Activity [13]: 30 - 60%
Activity ([8]; TDE = time-dependent effect): Tde
Activity [15]: 30 - 60%
fold change (FC) [27]: 10.3

C#Cc1ccc(-n2c(/C=C/c3ccc(O)cc3)nc3ccccc3c2=O)cc1
Activity [6]: 5 - 30%
Activity [7]: 5 - 30%
Activity [2]: 5 - 30%
Activity [28]: 5 - 30%

Oc1nc(/C=C/c2ccccc2)nc2ccc(Cl)cc12
IC50 [29]: 2.5 µM

Cc1cc(C#Cc2ccc(C(C)(C)C)cc2)ccc1-n1c(/C=C/c2ccc([N+](=O)[O-])o2)nc2ccccc2c1=O
Activity [11]: inactive
Activity [6]: 5 - 30%
Activity [7]: 5 - 30%
Activity [2]: 5 - 30%
Activity [28]: 5 - 30%
Activity [8]: inactive
Activity [30]: inactive

O=c1c2sccc2nc(/C=C/c2ccc([N+](=O)[O-])o2)n1-c1ccccc1Cl
Activity [11]: inactive
Activity [7]: 5 - 30%
Activity [31]: Active
Activity [1]: Active
Activity [2]: 5 - 30%
Activity [8]: Active
Activity [32]: inactive
